Source: PubChem BioAssay AID449757 (Broad Institute, 2010)
Active and inactive are the calls of the source.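 The calls were made as follows: active = compounds whose fitted caspase activation midpoint falls no more than tenfold above the top tested dose; inconclusive = flat fit with activity between 30 and 70 percent, or failed fit; inactive = the rest.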

tested on: MEF Flag-A1-IRES-BIM, caspase-Glo luminescence, 3 h; assay: Caspase-Glo signal, Flag-A1-IRES-BIM MEF cells – cell-based, alternate construct, luminescence, A1 (Bcl2A1) inhibitor project, dose response (AID 449757)
Procedure, shortened: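 System: Flag-A1-IRES-BIM-primed MEF cells; Doses: 100 nL compound added per well by pin transfer; Times: 3 h at 37 °C, then 1 h detection at room temperature; Measured by: luminescent caspase activity measurement with CaspaseGlo reagent.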

| SMILES | AC50 |
| --- | --- |
| CCc1ccc2nc(N(CCCN(C)C)C(=O)c3ccc(S(=O)(=O)N4CCc5ccccc5C4)cc3)sc2c1 | > 35 µM (inactive) |
| O=C1/C(=C/c2ccc(N3CCOCC3)o2)SC(=Nc2ccccc2)N1CCc1c[nH]c2ccccc12 | > 35 µM (inactive) |
| COc1cc(/C=C2/C(=N)N3C=CSC3=NC2=O)ccc1OCCCOc1cc(C)ccc1C | 16.2 µM |
| CC1CC(C)CN(C(=O)c2ccc(-c3ccc([N+](=O)[O-])cc3)o2)C1 (stereo not drawn) | > 35 µM (inactive) |
| COc1cc(NC(=O)c2ccc(C)cc2C)ccc1NC(=O)c1cc2ccccc2o1 | 32.3 µM |
| Cc1occc1-c1nnc(SCC(=O)NCCc2ccccc2)n1Cc1ccccc1 | > 35 µM (inactive) |
| COc1cc(-c2cc(-c3ccccc3)nc(SCC(=O)Nc3nccs3)c2C#N)cc(OC)c1OC | > 35 µM (inactive) |
| CCOc1cc(/C=C\[N+](=O)[O-])ccc1OCC(=O)Nc1ccccc1C | 6.53 µM |
| Cc1ccc(C)c(S(=O)(=O)NCC(=O)Nc2sc3c(c2C(N)=O)CCC(C)C3)c1 (stereo not drawn) | > 35 µM (inactive) |
| CCC(Sc1nc2cc3c(cc2c(=O)n1Cc1ccco1)OCO3)C(=O)Nc1cccc(OC)c1 (stereo not drawn) | > 35 µM (inactive) |
| Cc1ccc(NC(=S)NC(NC(=O)Cc2cccc3ccccc23)C(Cl)(Cl)Cl)cc1 (stereo not drawn) | 20.2 µM |
| COc1ccc(NC(=O)CSc2nc3ccc(Nc4nc(N5CCOCC5)nc(N5CCOCC5)n4)cc3s2)cc1 | > 35 µM (inactive) |
| CC1=CC(=O)C(C(C)C)=C/C1=N/OS(=O)(=O)c1ccccc1 | 6.53 µM |
